Data on five molecules can be found in ChEMBL document CHEMBL5620421, “2,6-Disubstituted 7-(naphthalen-2-ylmethyl)-7H-purines as a new class of potent antitubercular agents inhibiting DprE1” (Eur J Med Chem, 2023).

Assay type in all cases: functional
Holding throughout (conditions): time 14-21 day

Experiment [1] relates to Mycobacterium tuberculosis. The experiment is described as follows: Antimycobacterial activity against isoniazid/ethambutol/rifampin/streptomycin/amikacin/gentamicin/clofazimine/ofloxacin resistant MDR/XDR clinical isolate Mycobacterium tuberculosis PRAHA 131 assessed as inhibition of mycobacterial growth measured after 14 to 21 days of incubation by Sulas semisynthetic medium based assay. In a few lines: (§1)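 Clinical MDR/XDR M. tuberculosis isolates were tested by the Sula's semisynthetic medium micromethod. Compounds in DMSO at 1000 to 0.5 μmol/L, in twofold-type steps. Incubation at 37 °C, read at 14 and 21 days. MIC99 is the lowest concentration inhibiting >99% of growth. Drug resistance or susceptibility of each isolate is to amikacin, clofazimine, gentamicin, ofloxacin, streptomycin and the others listed.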

In experiment [2] the test system is Mycobacterium tuberculosis. Nature of the experiment: Antimycobacterial activity against isoniazid/ethambutol/rifampin/streptomycin/amikacin/gentamicin/clofazimine/ofloxacin resistant MDR/XDR clinical isolate Mycobacterium tuberculosis PRAHA 4 assessed as inhibition of mycobacterial growth measured after 14 to 21 days of incubation by Sulas semisynthetic medium based assay. In a few lines:
as §1

The test system of experiment [3] is Mycobacterium tuberculosis. The experiment is described as follows: Antimycobacterial activity against isoniazid/ethambutol/rifampin/streptomycin/amikacin/gentamicin/clofazimine/ofloxacin resistant MDR/XDR clinical isolate Mycobacterium tuberculosis 7357/1998 assessed as inhibition of mycobacterial growth measured after 14 to 21 days of incubation by Sulas semisynthetic medium based assay. In short, it runs like this:
as §1

Experiment [4] relates to Mycobacterium tuberculosis. Nature of the experiment: Antimycobacterial activity against isoniazid/ethambutol/rifampin/streptomycin/amikacin/gentamicin/clofazimine/ofloxacin resistant MDR/XDR clinical isolate Mycobacterium tuberculosis 8666/2010 assessed as inhibition of mycobacterial growth measured after 14 to 21 days of incubation by Sulas semisynthetic medium based assay. In a few lines:
as §1

The subject of experiment [5] is Mycobacterium tuberculosis. The experiment is described as follows: Antimycobacterial activity against isoniazid/ethambutol/rifampin/streptomycin/amikacin/gentamicin/clofazimine/ofloxacin resistant MDR/XDR clinical isolate Mycobacterium tuberculosis 234/2005 assessed as inhibition of mycobacterial growth measured after 14 to 21 days of incubation by Sulas semisynthetic medium based assay. In short, it runs like this:
as §1

The test system of experiment [6] is Mycobacterium tuberculosis. Nature of the experiment: Antimycobacterial activity against isoniazid/ethambutol/rifampin/streptomycin/amikacin/gentamicin/clofazimine/ofloxacin resistant MDR/XDR clinical isolate Mycobacterium tuberculosis 9449/2007 assessed as inhibition of mycobacterial growth measured after 14 to 21 days of incubation by Sulas semisynthetic medium based assay. In short, it runs like this:
as §1

For experiment [7], the system named is Mycobacterium tuberculosis. The experiment is described as follows: Antimycobacterial activity against isoniazid/ethambutol/rifampin/streptomycin/amikacin/gentamicin/clofazimine/ofloxacin resistant MDR/XDR clinical isolate Mycobacterium tuberculosis PRAHA 1 assessed as inhibition of mycobacterial growth measured after 14 to 21 days of incubation by Sulas semisynthetic medium based assay. In a few lines:
as §1

Take `NCC[C@H](O)C(=O)N[C@@H]1C[C@H](N)[C@@H](O[C@H]2O[C@H](CN)[C@@H](O)[C@H](O)[C@H]2O)[C@H](O)[C@H]1O[C@H]1O[C@H](CO)[C@@H](O)[C@H](N)[C@H]1O` [AMIKACIN]: the MIC99 in experiment [1] was above 32 µM.

On to `CC1COc2c(N3CCN(C)CC3)c(F)cc3c(=O)c(C(=O)O)cn1c23` (stereo not given) [OFLOXACIN], for which, in experiment [2], the MIC99 is above 16 µM.

Take `CO[C@H]1/C=C/O[C@@]2(C)Oc3c(C)c(O)c4c(O)c(c(/C=N/N5CCN(C)CC5)c(O)c4c3C2=O)NC(=O)/C(C)=C\C=C\[C@H](C)[C@H](O)[C@@H](C)[C@@H](O)[C@@H](C)[C@H](OC(C)=O)[C@@H]1C` [RIFAMPIN]: the MIC99 in experiment [3], in experiment [1], in experiment [4], in experiment [5], in experiment [2] and in experiment [6] was above 8 µM throughout. The MIC99 in experiment [7] was above 8 µM.

`CN[C@@H]1[C@H](O[C@H]2[C@H](O[C@H]3[C@H](O)[C@@H](O)[C@H](N=C(N)N)[C@@H](O)[C@@H]3N=C(N)N)O[C@@H](C)[C@]2(O)C=O)O[C@@H](CO)[C@H](O)[C@H]1O` [STREPTOMYCIN]: the MIC99 in experiment [3], in experiment [1], in experiment [4], in experiment [2] and in experiment [6] was above 32 µM in each case.

In the case of GENTAMICIN, the MIC99 in experiment [1] is above 8 µM.
